≈ marks a conversion by molar mass, not a printed value. Calls of active or inactive are those of the source. No cut-off for these calls is given here.
Key:
[1] = tested on: HFF; test: Toxicity to HFF at highest concentration; type: cell-based; settings: human
How it was run: (§1)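 Host-cell toxicity was tested on non-confluent fibroblast monolayers by 3H-thymidine incorporation, alongside visual inspection of monolayer integrity. Testing ran simultaneously with the parasite inhibition assay, and the highest concentration tested was scored.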

[2] = tested on: Toxoplasma gondii; test: Antiparasitic activity against Toxoplasma gondii infected in HFF after 24 hrs by [3H]uracil incorporation assay; type: functional
How it was run: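 Human foreskin fibroblasts were infected with T. gondii tachyzoites and given 1 h to invade before inhibitors were added. Cultures ran 3 days, then 3H-uracil was added for a further day. Parasite growth was read as uracil incorporation by liquid scintillation counting. MIC50 and MIC90 are the concentrations giving 50% and 90% growth inhibition. There were 6 replicate samples per group.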

[3] = Metabolic stability in human liver microsome assessed as compound remaining after 60 mins; type: ADME; settings: liver microsomes, read-out: INH
How it was run: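 Compounds were incubated with pooled human liver microsomes for 60 minutes, and the percentage of parent compound remaining was measured.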

[4] = tested on: Toxoplasma gondii; test: Antiparasitic activity against Toxoplasma gondii RH infected in ip dosed CD1 mouse; type: functional, organism-based
How it was run: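 CD1 mice were infected intraperitoneally with 2000 RH (Type 1) parasites, a lethal inoculum. Inhibitors were given intraperitoneally at 10mg/kg. Read-outs were peritoneal parasite burden by microscopy at day 5 and survival up to day 5 post-infection. There were 6 mice per group.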

[5] = target: CYP2C9 (Homo sapiens, UniProt P11712); test: Inhibition of CYP2C9 at 10 uM; type: ADME
CYP2C9, sequence (P11712 whole entry): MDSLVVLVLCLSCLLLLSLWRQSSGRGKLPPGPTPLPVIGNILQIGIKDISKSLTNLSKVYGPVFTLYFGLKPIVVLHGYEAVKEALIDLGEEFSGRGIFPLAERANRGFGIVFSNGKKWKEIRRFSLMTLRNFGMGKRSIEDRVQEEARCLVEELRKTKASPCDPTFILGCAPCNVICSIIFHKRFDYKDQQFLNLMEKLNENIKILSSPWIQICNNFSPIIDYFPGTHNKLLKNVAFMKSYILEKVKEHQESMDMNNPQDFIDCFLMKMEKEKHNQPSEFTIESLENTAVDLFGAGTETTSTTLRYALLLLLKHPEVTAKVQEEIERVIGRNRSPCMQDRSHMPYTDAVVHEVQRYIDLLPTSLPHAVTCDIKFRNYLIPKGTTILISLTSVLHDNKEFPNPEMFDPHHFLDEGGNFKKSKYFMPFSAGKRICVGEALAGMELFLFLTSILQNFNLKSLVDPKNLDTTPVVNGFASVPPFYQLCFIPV
How it was run: (§2)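 Inhibition was measured against recombinant CYP450 isozymes 2C9, 2D6 and 3A4, each with compound at 10μM, and reported as percent inhibition.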

[6] = tested on: HFF; test: Toxicity to HFF; type: cell-based; settings: human; how it was run: as §1
[7] = target: CYP2D6 (Homo sapiens, UniProt P10635); test: Inhibition of CYP2D6 at 10 uM; type: ADME; how it was run: as §2
CYP2D6, sequence (P10635 whole entry): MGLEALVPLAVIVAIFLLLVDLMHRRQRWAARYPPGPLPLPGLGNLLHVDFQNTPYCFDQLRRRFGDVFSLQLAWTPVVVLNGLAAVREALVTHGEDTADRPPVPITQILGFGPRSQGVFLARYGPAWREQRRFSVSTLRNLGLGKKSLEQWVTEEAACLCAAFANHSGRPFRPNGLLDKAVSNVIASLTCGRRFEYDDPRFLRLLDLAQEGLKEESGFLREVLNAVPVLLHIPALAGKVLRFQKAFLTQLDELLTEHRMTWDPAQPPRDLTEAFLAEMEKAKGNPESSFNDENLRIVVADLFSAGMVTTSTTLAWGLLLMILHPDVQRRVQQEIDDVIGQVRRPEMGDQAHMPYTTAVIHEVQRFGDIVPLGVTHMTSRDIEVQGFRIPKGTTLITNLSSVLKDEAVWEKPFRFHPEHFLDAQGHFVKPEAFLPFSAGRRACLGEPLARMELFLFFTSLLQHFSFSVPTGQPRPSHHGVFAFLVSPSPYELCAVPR

[8] = target: CYP3A4 (Homo sapiens, UniProt P08684); test: Inhibition of CYP3A4 at 10 uM; type: ADME; how it was run: as §2
CYP3A4, sequence (P08684 whole entry): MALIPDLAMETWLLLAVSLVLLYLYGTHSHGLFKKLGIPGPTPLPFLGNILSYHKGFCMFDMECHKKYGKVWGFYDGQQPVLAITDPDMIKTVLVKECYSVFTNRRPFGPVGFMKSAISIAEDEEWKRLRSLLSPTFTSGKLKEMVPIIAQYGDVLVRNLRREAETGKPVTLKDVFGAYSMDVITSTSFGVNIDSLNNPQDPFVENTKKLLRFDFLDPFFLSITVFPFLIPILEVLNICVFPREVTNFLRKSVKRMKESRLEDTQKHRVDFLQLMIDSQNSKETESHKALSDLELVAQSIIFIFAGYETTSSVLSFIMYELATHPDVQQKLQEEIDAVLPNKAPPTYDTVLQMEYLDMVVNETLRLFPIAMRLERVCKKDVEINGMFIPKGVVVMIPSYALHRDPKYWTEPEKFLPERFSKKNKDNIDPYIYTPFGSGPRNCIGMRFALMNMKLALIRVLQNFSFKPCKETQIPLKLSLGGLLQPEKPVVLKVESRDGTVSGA

[9] = target: T1, Enoyl-acyl carrier reductase (Toxoplasma gondii, UniProt Q6UCJ9); test: Inhibition of Toxoplasma gondii enoyl reductase
T1 sequence (Q6UCJ9 whole entry): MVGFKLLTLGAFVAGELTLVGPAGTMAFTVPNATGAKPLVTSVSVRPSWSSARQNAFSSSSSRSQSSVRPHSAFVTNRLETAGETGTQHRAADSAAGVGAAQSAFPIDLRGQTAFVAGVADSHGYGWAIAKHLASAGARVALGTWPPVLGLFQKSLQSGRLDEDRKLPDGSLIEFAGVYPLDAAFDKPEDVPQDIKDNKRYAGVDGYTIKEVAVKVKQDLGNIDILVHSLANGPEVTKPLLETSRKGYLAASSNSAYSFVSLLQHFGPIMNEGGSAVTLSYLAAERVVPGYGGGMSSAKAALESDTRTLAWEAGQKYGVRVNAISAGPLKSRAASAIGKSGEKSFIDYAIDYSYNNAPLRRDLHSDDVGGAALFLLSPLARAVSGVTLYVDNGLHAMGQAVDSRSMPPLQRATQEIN
How it was run: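 Recombinant TgENR (20 nM) was assayed in 100 mM Na/K phosphate pH 7.5, 150 mM NaCl and 100 μM NADH. Compounds were added in DMSO (2% final), and reactions were started at 25°C with 100 μM crotonyl-CoA. NADH consumption was followed at 340 nm.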

CCCc1ccc(Oc2ccc(C#N)cc2Cl)c(O)c1
Activity [1]: Non-toxic
MIC50 [2]: 3 µM (≈ 0.863 µg/mL)
MIC90 [2]: 5 µM (≈ 1.44 µg/mL)
remaining at 1 h [3]: 45.1%
Activity [4]: Active
inhibition at 10 µM [5]: > 85%
Activity [6]: 5 µM
inhibition at 10 µM [7]: < 22%
inhibition at 10 µM [8]: < 22%
IC50 [9]: < 20 nM
